{
  "source": "PubChem BioAssay AID2178",
  "about": "(The Scripps Research Institute Molecular Screening Center, 2009)",
  "note": "The whole screen tested about 2,400 compounds, of which fewer than 10 were called active.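 Rule for the calls: active = average inhibition across replicates above the hit cutoff set in the earlier primary screen; inactive = the rest.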 A selection follows.",
  "data": [
    {"molecular_target": "Procathepsin L (Homo sapiens) (UniProt P07711)", "sequence (P07711 whole entry, looked up)": "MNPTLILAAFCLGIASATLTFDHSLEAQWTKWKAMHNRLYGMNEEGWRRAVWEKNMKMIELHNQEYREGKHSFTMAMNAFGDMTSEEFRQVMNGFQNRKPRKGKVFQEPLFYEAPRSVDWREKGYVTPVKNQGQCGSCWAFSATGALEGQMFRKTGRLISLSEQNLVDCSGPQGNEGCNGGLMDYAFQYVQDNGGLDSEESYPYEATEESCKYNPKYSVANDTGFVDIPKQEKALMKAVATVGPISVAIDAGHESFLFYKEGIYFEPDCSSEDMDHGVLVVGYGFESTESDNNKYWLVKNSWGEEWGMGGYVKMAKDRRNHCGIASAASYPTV", "test": "CTSL1 protease inhibition confirmation – biochemical, QFRET, triplicate, counter-screen for PFM18AAP inhibitor project (AID 2178);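 note: 0% = median of test compound wells and 100% = Z-Phe-Ala-diazomethylketone 1 µM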", "settings": "purified cathepsin L1, Z-Leu-Arg-MCA fluorescence; at 5.96 µM; active compounds read high", "in_short": "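System: Purified cathepsin L1 | Amount: Enzyme 1.5 µg/mL before substrate addition | Also added: Z-Leu-Arg-MCA fluorogenic substrate | Incubation: Enzyme-compound preincubation 30 min, substrate reaction 90 min, 25 °C | Technique: MCA fluorescence measured at substrate addition and at 90 min | Measure: Percent inhibition from fluorescence change | Replicates: Triplicate wells per compound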", "values": [
      {"smiles": "CCN(CC)c1ccc(NC(=O)CCc2nnc3ccc(N4CCCCC4)nn23)c(C)c1", "inhibition": "1.25% (inactive)"},
      {"smiles": "c1ccc2sc(NN=C3CCCC3)nc2c1", "inhibition": "0.11% (inactive)"},
      {"smiles": "Cc1ccc(S(=O)(=O)N/N=C\\c2cc3c(cc2[N+](=O)[O-])OCO3)cc1", "inhibition": "-3.66% (inactive)"},
      {"smiles": "Cc1csc(NC(=O)NC2(C(F)(F)F)Oc3ccccc3O2)n1", "inhibition": "-4.56% (inactive)"},
      {"smiles": "Cn1c(SCC(=O)N/N=C/c2ccc(O)c(O)c2)nc2ccccc21", "inhibition": "-2.42% (inactive)"},
      {"smiles": "O=C(O)CCn1c(O)c(C=C2N=c3ccccc3=N2)sc1=S", "inhibition": "2.67% (inactive)"},
      {"smiles": "NC(=O)c1c(NC(=O)CSc2nnc(-c3ccco3)n2N)sc2c1CCCC2", "inhibition": "-6.97% (inactive)"},
      {"smiles": "O=C(Nn1cnnc1)c1cc(Cl)ccc1Cl", "inhibition": "-2.58% (inactive)"},
      {"smiles": "CC(C)C1N=C2c3ccccc3N=C(SCC(=O)c3ccc(O)c(O)c3)N2C1=O", "note": "(stereo not drawn)", "inhibition": "6.47% (inactive)"},
      {"smiles": "COc1ccc(OCc2nnc3n2N=C(c2ccccc2)C(CC(=O)O)S3)cc1", "note": "(stereo not drawn)", "inhibition": "0.71% (inactive)"},
      {"smiles": "Cc1ccc(C)c(NC(=O)NNC(=O)c2ccc3ccccc3c2O)c1", "inhibition": "-3.43% (inactive)"},
      {"smiles": "CNC(=S)NNC(=O)c1ccc(N(C)C)cc1", "inhibition": "3.16% (inactive)"},
      {"smiles": "CCN(CC)c1ccc(/C=N/Nc2nc(C)cc(C)n2)c(O)c1", "inhibition": "4.21% (inactive)"},
      {"smiles": "COc1ccc(OCc2n[nH]c(=S)n2N)cc1", "inhibition": "-6.49% (inactive)"},
      {"smiles": "Cc1cc(C)nc(Nc2ncn[nH]2)n1", "inhibition": "-0.26% (inactive)"},
      {"smiles": "O=C(Oc1ccc(Br)cc1C(=S)N1CCOCC1)c1cccc([N+](=O)[O-])c1", "inhibition": "-0.38% (inactive)"},
      {"smiles": "Cc1ccc(-c2ccc(/C=C(\\C#N)C(N)=S)o2)c([N+](=O)[O-])c1", "inhibition": "-0.99% (inactive)"},
      {"smiles": "O=C(CN1CCN(c2ccc(O)cc2)CC1)Nc1ccc(-c2ccccc2)cc1", "inhibition": "-1.37% (inactive)"},
      {"smiles": "Oc1ccc(/C=N/Nc2ccc(C(F)(F)F)cn2)cc1O", "inhibition": "-2.87% (inactive)"},
      {"smiles": "CCCc1nc2ccccc2c(=O)n1/N=C/c1ccc(O)c(O)c1", "inhibition": "-0.21% (inactive)"},
      {"smiles": "Cc1cc(C)nc(NNC2=CC(=O)CC(C)(C)C2)n1", "inhibition": "-3.35% (inactive)"},
      {"smiles": "CCN(CC)c1ccc2oc(=O)c(C)nc2c1", "inhibition": "-1.42% (inactive)"},
      {"smiles": "COc1c(O)ccc2c1CN1CCc3cc4c(cc3C1C2)OCO4", "note": "(stereo not drawn)", "inhibition": "-3.11% (inactive)"},
      {"smiles": "CC(C)(C)c1nnc(N/N=C/c2ccc(O)cc2)n(N)c1=O", "inhibition": "-5.72% (inactive)"},
      {"smiles": "Oc1ccc(/C=N/NC2=NCCCCC2)c(O)c1", "inhibition": "1.65% (inactive)"},
      {"smiles": "CC(C)(C)C(=O)OCc1nc(-c2ccc(O)c(O)c2)cs1", "inhibition": "-4.53% (inactive)"},
      {"smiles": "NC(=S)N/N=C/c1coc2cc(Cl)ccc2c1=O", "inhibition": "1.96% (inactive)"},
      {"smiles": "CCn1ccnc1CNC(=O)CC1C(=O)NCCN1Cc1ccc(F)cc1Cl", "note": "(stereo not drawn)", "inhibition": "-3.42% (inactive)"},
      {"smiles": "COc1cc(/C=N/NC(=S)Nc2cccnc2)cc(OC)c1O", "inhibition": "-3.45% (inactive)"},
      {"smiles": "Cn1c(=O)[nH]c(=O)c2c1[nH]c(=S)n2Cc1ccccc1", "inhibition": "-1.96% (inactive)"},
      {"smiles": "CC1CCN(C(=O)c2ccc3c(c2)NC(=O)CN3)CC1", "inhibition": "-3.71% (inactive)"},
      {"smiles": "O=C(O)c1cccc(NC(=S)N/N=C/c2c[nH]c3ccccc23)c1", "inhibition": "-2.87% (inactive)"},
      {"smiles": "O=C(Nc1cccc([N+](=O)[O-])c1)Nn1cnnc1", "inhibition": "-5.02% (inactive)"},
      {"smiles": "COc1cc(/C=N\\Nc2ccc([N+](=O)[O-])cn2)ccc1OCC(=O)O", "inhibition": "6.51% (inactive)"},
      {"smiles": "CC(C)c1ccc(NC(=S)NNc2ccc(Cl)c(C(=O)O)c2)cc1", "inhibition": "-5.45% (inactive)"},
      {"smiles": "Cc1nc2ccc(S(=O)(=O)NCC(=O)O)cc2s1", "inhibition": "-0.46% (inactive)"},
      {"smiles": "O=C(CSc1ncn[nH]1)Nc1ccnc2ccccc12", "inhibition": "-0.72% (inactive)"},
      {"smiles": "CCOc1cccc(/C=N/NC(=S)NCCN2CCOCC2)c1O", "inhibition": "3.05% (inactive)"},
      {"smiles": "CCOc1ccc(C2C3=C(CCCC3=O)N(CC(=O)O)C3=C2C(=O)CCC3)cc1", "inhibition": "0.31% (inactive)"},
      {"smiles": "COc1cc(/C=C2/C(=O)NN(c3cccc(Cl)c3)C2=O)cc(Br)c1O", "inhibition": "-3.26% (inactive)"},
      {"smiles": "O=C(CO/N=C/c1ccccc1O)NNC(=O)c1ccccc1Cl", "inhibition": "-40.2% (inactive)"},
      {"smiles": "COc1ccc2c(c1)C(C)=CC(C)(C)N2C(=O)Nc1ccccc1", "inhibition": "0.44% (inactive)"},
      {"smiles": "Oc1ccc(N2CCN(C(=S)NCc3ccccc3)CC2)cc1", "inhibition": "0.35% (inactive)"},
      {"smiles": "Cc1ccc2nc(-c3cccc(Br)c3)cc(C(=O)Nn3cnnc3)c2c1", "inhibition": "-9.17% (inactive)"},
      {"smiles": "CN(C)c1ccc(C(CC(=O)O)C(=O)O)cc1", "note": "(stereo not drawn)", "inhibition": "-7.14% (inactive)"},
      {"smiles": "CC(OC(=O)c1ccc2noc(-c3ccccc3)c2c1)C(N)=O", "note": "(stereo not drawn)", "inhibition": "2.03% (inactive)"},
      {"smiles": "NC(=O)C1CCN(C(=O)/C(=C/c2ccco2)NC(=O)c2ccccc2)CC1", "inhibition": "-6.56% (inactive)"},
      {"smiles": "Cc1cccc(NC(=O)c2sc3nc(N4CCOCC4)c4c(c3c2N)CCCC4)c1", "inhibition": "-1.63% (inactive)"},
      {"smiles": "CSc1n[nH]c(=S)n1N", "inhibition": "-0.69% (inactive)"},
      {"smiles": "CC(C)(C)NC(=O)C(c1ccncc1)N(C(=O)CNC(=O)c1ccco1)c1ccc2c(c1)OCO2", "note": "(stereo not drawn)", "inhibition": "-6.31% (inactive)"},
      {"smiles": "Cc1nc2nc[nH]n2c(=O)c1C/C=C/c1ccccc1", "inhibition": "-4.98% (inactive)"},
      {"smiles": "COc1ccc(N/C=C(\\C2OC(=O)c3ccccc32)[N+](=O)[O-])cc1", "note": "(stereo not drawn)", "inhibition": "-5.34% (inactive)"},
      {"smiles": "c1ccc2c(c1)OCC(c1nn3cnnc3s1)O2", "note": "(stereo not drawn)", "inhibition": "2.86% (inactive)"},
      {"smiles": "COc1cc(/C=N/Nc2nn3cnnc3c3ccccc23)cc(OC)c1OC", "inhibition": "3.85% (inactive)"},
      {"smiles": "ClC1(Cl)CC1CSc1ncn[nH]1", "note": "(stereo not drawn)", "inhibition": "-4.69% (inactive)"},
      {"smiles": "S=c1[nH]nc2c3c4c(sc3ncn12)CCCC4", "inhibition": "-1.23% (inactive)"},
      {"smiles": "Cc1ccc(-c2noc(CC(c3ccccc3)c3ccccc3)n2)cc1", "inhibition": "2.35% (inactive)"},
      {"smiles": "CC(/C=C/C1(O)C(C)CC(=O)CC1(C)C)OC1OC(CO)C(O)C(O)C1O", "note": "(stereo not drawn)", "inhibition": "-6.26% (inactive)"},
      {"smiles": "Cc1cc2c(C)nc(N/N=C/c3ccccc3)nc2o1", "inhibition": "3.67% (inactive)"},
      {"smiles": "O=C1CCCCN1CCCC(=O)N1CCCC(Nc2ccc(F)cc2)C1", "note": "(stereo not drawn)", "inhibition": "-1.53% (inactive)"},
      {"smiles": "O=c1nc(N/N=C/c2ccco2)cn[nH]1", "inhibition": "8.33% (inactive)"},
      {"smiles": "O=C(COc1ccc([N+](=O)[O-])cc1Cl)Nn1cnnc1", "inhibition": "-1.51% (inactive)"},
      {"smiles": "O=C(Nc1ccccc1Cl)Nn1cnnc1", "inhibition": "-5.2% (inactive)"}
    ]}
  ]
}
